Compounds with a hit are over-represented: about 0.61% of the library has one in this group of screens.
CFTR F508del cor = correctors of CFTR F508del function in bronchial epithelial cells. CFBE cells, YFP halide quenching; stimulated with forskolin plus potentiator P3; % fluorescence drop versus neutral controls. activity (quench increase), % at 7.58 µM. 350,000 tested, 0.36% active. AID 720511;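 active means mean added fluorescence quench of at least 8% versus neutral control, with both replicates also reaching 8%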;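 further: cells transiently co-express mutant CFTR-F508del with the halide-sensitive YFP; corrector assay measuring rescue of mutant channel to the surface after 24 h compound exposure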
E-selectin induc = E-selectin induction on HUVECs | HUVEC E-selectin immunofluorescence imaging; normalized: neutral wells 0, TNF-alpha wells 100 | activation, % at 7.58 µM | 260,000 tested, 0.37% active;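 active means mean E-selectin-positive cell signal at least 10% of the positive control, reached in at least 60% of replicates, without over 20% cell loss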
Target sequence (P16581 whole entry, looked up): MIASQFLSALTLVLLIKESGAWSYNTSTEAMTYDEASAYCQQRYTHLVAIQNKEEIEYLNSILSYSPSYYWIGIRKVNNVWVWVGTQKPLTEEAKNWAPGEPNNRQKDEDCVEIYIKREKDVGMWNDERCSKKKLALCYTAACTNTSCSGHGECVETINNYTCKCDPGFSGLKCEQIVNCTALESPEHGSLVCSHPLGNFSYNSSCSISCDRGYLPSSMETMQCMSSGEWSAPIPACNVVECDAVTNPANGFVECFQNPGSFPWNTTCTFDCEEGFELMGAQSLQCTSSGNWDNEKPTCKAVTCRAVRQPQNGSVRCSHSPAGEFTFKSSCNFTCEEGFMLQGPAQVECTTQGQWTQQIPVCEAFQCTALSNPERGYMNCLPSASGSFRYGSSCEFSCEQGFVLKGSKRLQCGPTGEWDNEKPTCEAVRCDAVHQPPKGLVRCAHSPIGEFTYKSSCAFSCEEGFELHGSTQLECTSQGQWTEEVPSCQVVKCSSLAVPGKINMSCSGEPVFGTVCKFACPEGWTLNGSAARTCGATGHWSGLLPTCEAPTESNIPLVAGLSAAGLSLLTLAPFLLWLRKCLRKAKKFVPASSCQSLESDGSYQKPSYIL
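Read-out basis: % PE-positive cells; Test system: HUVEC primary endothelial cells; Technique: immunofluorescence imaging; Dosing: single-point compound dose.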
Xi reactivation = X-chromosome reactivation activator | activation, % at 7.58 µM | XiGFP mouse fibroblasts, % GFP-positive cells imaging, 3 d; cells co-treated with 5-aza-dC sensitizer; scaled so ellipticine positive control = 100% | 360,000 tested, 0.055% active | AID 743238;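 active means mean normalized replicate activation at least 10% and every replicate at or above 10%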;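 further: 0% = median of on-plate neutral control wells and 100% = ellipticine 6 µM median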
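Material: SV40-immortalized XiGFP fibroblast cells, line 68-5-11 | Buffer or medium: DMEM containing 5-aza-dC | Dosing: One concentration, pinned | Times: 3 d treatment, 15 min room-temperature fixation | Controls: Ellipticine 6 µM positive control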
Starred values were filed as active, the others as inactive.

`C[C@@H]1CN([C@@H](C)CO)C(=O)c2cc(NS(=O)(=O)c3cccs3)ccc2O[C@@H]1CN(C)C(=O)Nc1ccc2c(c1)OCO2` gave CFTR F508del cor 1, E-selectin induc 36* and Xi reactivation 0.
`COc1ccc(S(=O)(=O)Nc2ccc3c(c2)C(=O)N([C@@H](C)CO)C[C@@H](C)[C@@H](CN(C)S(=O)(=O)c2ccc(Cl)cc2)O3)cc1` gave CFTR F508del cor 1, E-selectin induc -4 and Xi reactivation 0.
For C[C@H]1CN([C@@H](C)CO)C(=O)c2cc(C3=CCCC3)cnc2O[C@H]1CN(C)C(=O)Nc1ccccc1 the results were CFTR F508del cor -1, E-selectin induc 0 and Xi reactivation -1.
For C[C@@H]1CN([C@H](C)CO)C(=O)c2cc(NC(=O)Nc3ccc4c(c3)OCO4)ccc2O[C@@H](C)CCCCO[C@H]1CN(C)S(=O)(=O)c1cccs1 the results were CFTR F508del cor 1, E-selectin induc 0 and Xi reactivation 0.
Screening Clc1ccc(CSc2nncn2-c2ccc3c(c2)OCCO3)cc1 returned CFTR F508del cor 11* and Xi reactivation 0.
Screening CCc1nc(N)nc(N)c1-c1ccc(Cl)c([N+](=O)[O-])c1 returned CFTR F508del cor 9.1*, E-selectin induc 0 and Xi reactivation 0.
CN(/N=C/c1cc(Cl)cc(Cl)c1O)C(=S)NC(C)(C)C was read as CFTR F508del cor -1, E-selectin induc 71* and Xi reactivation 0.
`COc1ccccc1OCCNC(=O)CCNC(=O)c1ccccc1OC` gave CFTR F508del cor 24*, E-selectin induc 0 and Xi reactivation 0.
`C[C@H](O)C#Cc1ccc2c(c1)O[C@H](CN(C)Cc1ccncc1)[C@H](C)CN([C@@H](C)CO)S2(=O)=O` gave CFTR F508del cor 0, E-selectin induc 0 and Xi reactivation -1.
For CCOc1cc(/C=N/NC(=O)C(=O)N/N=C/c2ccc(O)c(OCC)c2)ccc1O the results were CFTR F508del cor -11 and Xi reactivation 0.
Screening C[C@H]1CN([C@@H](C)CO)S(=O)(=O)c2ccc(/C=C/c3ccccc3)cc2O[C@@H]1CN(C)C(=O)NC1CCCCC1 returned CFTR F508del cor 4 and Xi reactivation 1.
Screening CCCNC(=O)Nc1ccc2c(c1)C(=O)N(C)C[C@H](OC)[C@H](C)CN(C(=O)C1CCOCC1)[C@@H](C)CO2 returned CFTR F508del cor -4, E-selectin induc 0 and Xi reactivation 0.
`COc1cc(C(=O)Nc2ccccc2NC(=O)c2cc(OC)c(OC)c(OC)c2)cc(OC)c1OC` gave CFTR F508del cor 0, E-selectin induc 0 and Xi reactivation 0.
Screening Cc1cc(NC(=O)CSCc2nc(-c3cccc(F)c3)oc2C)no1 returned CFTR F508del cor 1, E-selectin induc 0 and Xi reactivation 0.
`COc1cc2ccccc2nn1` gave CFTR F508del cor -1, E-selectin induc 0 and Xi reactivation 0.
COc1cc(/C=C(/C(=O)O)c2ccc(-c3ccccc3)cc2)cc(OC)c1OC was read as CFTR F508del cor 1, E-selectin induc 1 and Xi reactivation 0.
For C[C@@H]1CN([C@H](C)CO)C(=O)c2cc(NS(=O)(=O)c3cn(C)cn3)ccc2O[C@@H]1CN(C)S(=O)(=O)c1ccccc1 the results were CFTR F508del cor -1, E-selectin induc 0 and Xi reactivation -1.
For C[C@H]1CN([C@@H](C)CO)C(=O)c2cccc(NC(=O)NC3CCCCC3)c2O[C@H]1CN(C)S(=O)(=O)c1cccs1 the results were CFTR F508del cor -2, E-selectin induc 0 and Xi reactivation 0.
For C[C@H]1CN([C@@H](C)CO)C(=O)Cc2cc(NC(=O)Nc3ccc4c(c3)OCO4)ccc2O[C@H]1CN(C)Cc1ccc(Oc2ccccc2)cc1 the results were CFTR F508del cor 0, E-selectin induc 1 and Xi reactivation 0.
`C/C(=N/NS(=O)(=O)c1cccc([N+](=O)[O-])c1)c1ccncc1` gave CFTR F508del cor 0, E-selectin induc 28* and Xi reactivation 0.
CCN(CC)CCn1c2c(c(SCC(=O)Nc3ccc(F)c(F)c3)nc1=O)CCC2 was read as CFTR F508del cor 9.2* and Xi reactivation 0.
`COc1ccc(S(=O)(=O)N(C)C[C@@H]2Oc3ccc(NS(=O)(=O)c4c(C)noc4C)cc3C(=O)N([C@@H](C)CO)C[C@H]2C)cc1` gave CFTR F508del cor 1, E-selectin induc 189* and Xi reactivation 0.
For CN(CC(=O)Nc1cc(C(F)(F)F)ccc1-n1cncn1)Cc1nc2ccccc2c(=O)[nH]1 the results were CFTR F508del cor -1 and Xi reactivation 0.
For CN(C)c1ccc(/C=C2\SC(=O)N(CC(O)Cn3c4ccccc4c4ccccc43)C2=O)cc1 (centres undefined) the results were Xi reactivation 0.
Cc1noc(C)c1S(=O)(=O)N(C)C[C@@H]1Oc2ccc(NC(=O)Nc3ccc(F)cc3)cc2CC(=O)N([C@@H](C)CO)C[C@@H]1C was read as CFTR F508del cor 1, E-selectin induc 51* and Xi reactivation 0.
Screening COCC#Cc1cnc2c(c1)C(=O)N([C@H](C)CO)C[C@@H](C)[C@H](CN(C)Cc1ccc(-c3ccccc3)cc1)O2 returned CFTR F508del cor -2, E-selectin induc 0 and Xi reactivation 0.
For Cc1noc(C)c1S(=O)(=O)Nc1ccc2c(c1)C(=O)N([C@H](C)CO)C[C@@H](C)[C@H](CN(C)C(=O)NC1CCCCC1)OCCCC[C@@H](C)O2 the results were CFTR F508del cor 3, E-selectin induc 0 and Xi reactivation -1.
For O=C(/C=C/c1ccccn1)c1ccc(Br)cc1O the results were E-selectin induc 105* and Xi reactivation 0.
`COc1cccc(-c2ccc([C@H]3[C@@H](CO)N(C(=O)c4ccccn4)[C@H]3C#N)cc2)c1` gave CFTR F508del cor 15*, E-selectin induc 0 and Xi reactivation 0.
Screening Cc1noc(C)c1S(=O)(=O)N(C)C[C@@H]1OCCCC[C@@H](C)Oc2ccc(NC(=O)Nc3ccccc3)cc2C(=O)N([C@@H](C)CO)C[C@@H]1C returned CFTR F508del cor 3, E-selectin induc 0 and Xi reactivation 0.
For C[C@H](CO)N1C[C@H](C)[C@H](CN(C)Cc2ccc(C(F)(F)F)cc2)OCc2cn(nn2)CCCC1=O the results were CFTR F508del cor 1, E-selectin induc 0 and Xi reactivation 0.
CCCCNC(=O)c1onc(CSc2ccccc2F)c1C(=O)O was read as CFTR F508del cor -2, E-selectin induc 0 and Xi reactivation 1.
CCCS(=O)(=O)NC(=O)C1(C)CCN(C(=O)c2cc(F)ccc2C)C1 (centres undefined) was read as CFTR F508del cor 3, E-selectin induc 0 and Xi reactivation 0.
`Nc1c(C(=O)c2ccco2)oc2ccccc12` gave CFTR F508del cor 14*, E-selectin induc 0 and Xi reactivation 0.
For C[C@H](O)C#Cc1cnc2c(c1)C(=O)N([C@@H](C)CO)C[C@@H](C)[C@H](CN(C)C(=O)c1ccccc1F)O2 the results were CFTR F508del cor -2 and Xi reactivation 0.

Bioassay records as filed in PubChem.
